Measured values reported in ChEMBL document CHEMBL5724801, “EUbOPEN Chemogenomics Library - Multiplex” (2024).
Where “and” joins values, the source holds several entries; their conditions need not be identical. Identical values can stand only once.

System: Fibroblast
Test: Multiplex assay against human fibroblast
Format: toxicity, cell-based
How it was run: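 Compound was added to live cells that had been stained at seeding with Hoechst33342, BioTracker Green Microtubule Cytoskeleton Dye, MitoTracker Red and Annexin V Alexa Fluor 680, and imaging followed on a CQ1 microscope at 37°C and 5% CO2. CellPathfinder machine-learning gating divided cells into Hoechst high-intensity objects or normal cells, normal cells into healthy, pyknosed or fragmented nuclei, and pyknosed cells into mitotic or apoptotic. Tubulin, mitochondrial-mass and membrane-permeability phenotypes are per cents of healthy-nucleus cells.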

[1] = 12 h, 1 µM, compound concentration 1 uM
[2] = 12 h, 10 µM, compound concentration 10 uM
[3] = 24 h, 1 µM, compound concentration 1 uM
[4] = 24 h, 10 µM, compound concentration 10 uM
[5] = 48 h, 1 µM, compound concentration 1 uM
[6] = 48 h, 10 µM, compound concentration 10 uM

CN(C)Cc1cccc(NC(=C2C(=O)Nc3cc(C(=O)N(C)C)ccc32)c2ccccc2)c1
Population Fragmented Nuclei (%) [1]: 12.28% and 5.26%
Population Healthy Nuclei (%) [1]: 63.16% and 78.47%
Population Hoechst High Intensity Objects (%) [1]: 0%
Population Membrane Permeable-Phenotype (%) [1]: 4.17% and 9.15%
Population Mitochondria Different-Phenotype (%) [1]: 12.5% and 7.93%
Population Mitotic Cells (%) [1]: 91.07% and 67.65%
Population Normal (%) [1]: 100%
Population Pyknosed Nuclei (%) [1]: 24.56% and 16.27%
Population Tubulin-Different-Phenotype (%) [1]: 20.14% and 25%
Total Cell Count [1]: 228 and 209
Population Apoptotic (%) [2]: 15.09% and 31.43%
Population Fragmented Nuclei (%) [2]: 12.72% and 8.65%
Population Healthy Nuclei (%) [2]: 64.04% and 80.13%
Population Hoechst High Intensity Objects (%) [2]: 0%
Population Membrane Permeable-Phenotype (%) [2]: 8.22% and 6.4%
Population Mitochondria Different-Phenotype (%) [2]: 23.97% and 16.8%
Population Mitotic Cells (%) [2]: 84.91% and 68.57%
Population Normal (%) [2]: 100%
Population Pyknosed Nuclei (%) [2]: 23.25% and 11.22%
Population Tubulin-Different-Phenotype (%) [2]: 54.79% and 75.6%
Total Cell Count [2]: 228 and 312
Population Fragmented Nuclei (%) [3]: 10.42% and 4.72%
Population Healthy Nuclei (%) [3]: 77.5% and 83.96%
Population Hoechst High Intensity Objects (%) [3]: 0%
Population Membrane Permeable-Phenotype (%) [3]: 1.08% and 2.81%
Population Mitochondria Different-Phenotype (%) [3]: 4.84% and 10.11%
Population Mitotic Cells (%) [3]: 93.1% and 75%
Population Normal (%) [3]: 100%
Population Pyknosed Nuclei (%) [3]: 12.08% and 11.32%
Population Tubulin-Different-Phenotype (%) [3]: 11.29% and 23.03%
Total Cell Count [3]: 240 and 212
Population Apoptotic (%) [4]: 13.33% and 25%
Population Healthy Nuclei (%) [4]: 66.94% and 85.67%
Population Hoechst High Intensity Objects (%) [4]: 0%
Population Membrane Permeable-Phenotype (%) [4]: 8.43% and 2.18%
Population Mitochondria Different-Phenotype (%) [4]: 24.7% and 21.82%
Population Mitotic Cells (%) [4]: 86.67% and 75%
Population Normal (%) [4]: 100%
Population Pyknosed Nuclei (%) [4]: 18.15% and 9.97%
Population Tubulin-Different-Phenotype (%) [4]: 63.25% and 79.64%
Total Cell Count [4]: 248 and 321
Population Apoptotic (%) [5]: 26.67% and 31.25%
Population Fragmented Nuclei (%) [5]: 11.31% and 7.86%
Population Healthy Nuclei (%) [5]: 83.21% and 85.15%
Population Hoechst High Intensity Objects (%) [5]: 0%
Population Membrane Permeable-Phenotype (%) [5]: 0.88% and 7.18%
Population Mitotic Cells (%) [5]: 73.33% and 68.75%
Population Normal (%) [5]: 100%
Population Pyknosed Nuclei (%) [5]: 5.47% and 6.99%
Population Tubulin-Different-Phenotype (%) [5]: 7.46% and 16.92%
Total Cell Count [5]: 274 and 229
Population Apoptotic (%) [6]: 33.33% and 64.71%
Population Fragmented Nuclei (%) [6]: 14.48% and 6.69%
Population Healthy Nuclei (%) [6]: 77.44% and 87.9%
Population Hoechst High Intensity Objects (%) [6]: 0%
Population Membrane Permeable-Phenotype (%) [6]: 1.3% and 2.9%
Population Mitochondria Different-Phenotype (%) [6]: 11.3% and 9.42%
Population Mitotic Cells (%) [6]: 66.67% and 35.29%
Population Normal (%) [6]: 100%
Population Pyknosed Nuclei (%) [6]: 8.08% and 5.41%
Population Tubulin-Different-Phenotype (%) [6]: 43.48% and 85.14%
Total Cell Count [6]: 297 and 314

COc1ccc2[nH]c(I)c(CCNC(C)=O)c2c1 [IODOMELATONIN]
Population Apoptotic (%) [1]: 53% and 32%
Population Fragmented Nuclei (%) [1]: 15% and 23%
Population Healthy Nuclei (%) [1]: 64% and 60%
Population Hoechst High Intensity Objects (%) [1]: 2% and 5%
Population Membrane Permeable-Phenotype (%) [1]: 4% and 7%
Population Mitochondria Different-Phenotype (%) [1]: 4% and 3%
Population Mitotic Cells (%) [1]: 46% and 68%
Population Normal (%) [1]: 97% and 94%
Population Pyknosed Nuclei (%) [1]: 19% and 15%
Population Tubulin-Different-Phenotype (%) [1]: 28% and 33%
Total Cell Count [1]: 137 and 173
Population Apoptotic (%) [2]: 35% and 30%
Population Fragmented Nuclei (%) [2]: 14% and 38%
Population Healthy Nuclei (%) [2]: 64% and 44%
Population Hoechst High Intensity Objects (%) [2]: 2% and 3%
Population Membrane Permeable-Phenotype (%) [2]: 2% and 5%
Population Mitochondria Different-Phenotype (%) [2]: 6% and 0%
Population Mitotic Cells (%) [2]: 64% and 69%
Population Normal (%) [2]: 97% and 96%
Population Pyknosed Nuclei (%) [2]: 21% and 17%
Population Tubulin-Different-Phenotype (%) [2]: 20% and 43%
Total Cell Count [2]: 148 and 157
Population Apoptotic (%) [3]: 62% and 57%
Population Fragmented Nuclei (%) [3]: 16% and 26%
Population Healthy Nuclei (%) [3]: 63% and 57%
Population Hoechst High Intensity Objects (%) [3]: 0% and 5%
Population Membrane Permeable-Phenotype (%) [3]: 0% and 6%
Population Mitochondria Different-Phenotype (%) [3]: 7%
Population Mitotic Cells (%) [3]: 37% and 42%
Population Normal (%) [3]: 99% and 94%
Population Pyknosed Nuclei (%) [3]: 20% and 15%
Population Tubulin-Different-Phenotype (%) [3]: 27% and 39%
Total Cell Count [3]: 134 and 176
Population Apoptotic (%) [4]: 35% and 24%
Population Fragmented Nuclei (%) [4]: 16% and 38%
Population Healthy Nuclei (%) [4]: 58% and 41%
Population Hoechst High Intensity Objects (%) [4]: 2% and 4%
Population Membrane Permeable-Phenotype (%) [4]: 1% and 10%
Population Mitochondria Different-Phenotype (%) [4]: 4% and 1%
Population Mitotic Cells (%) [4]: 64% and 75%
Population Normal (%) [4]: 97% and 95%
Population Pyknosed Nuclei (%) [4]: 24% and 20%
Population Tubulin-Different-Phenotype (%) [4]: 30% and 40%
Total Cell Count [4]: 143 and 149
Population Apoptotic (%) [5]: 76% and 42%
Population Fragmented Nuclei (%) [5]: 16% and 30%
Population Healthy Nuclei (%) [5]: 64% and 55%
Population Hoechst High Intensity Objects (%) [5]: 3% and 4%
Population Membrane Permeable-Phenotype (%) [5]: 0% and 5%
Population Mitochondria Different-Phenotype (%) [5]: 4% and 0%
Population Mitotic Cells (%) [5]: 23% and 57%
Population Normal (%) [5]: 96% and 95%
Population Pyknosed Nuclei (%) [5]: 18% and 13%
Population Tubulin-Different-Phenotype (%) [5]: 22% and 40%
Total Cell Count [5]: 147 and 163
Population Apoptotic (%) [6]: 60% and 38%
Population Fragmented Nuclei (%) [6]: 29% and 48%
Population Healthy Nuclei (%) [6]: 56% and 38%
Population Hoechst High Intensity Objects (%) [6]: 7% and 2%
Population Membrane Permeable-Phenotype (%) [6]: 1% and 10%
Population Mitochondria Different-Phenotype (%) [6]: 1% and 5%
Population Mitotic Cells (%) [6]: 40% and 61%
Population Normal (%) [6]: 92% and 98%
Population Pyknosed Nuclei (%) [6]: 13% and 12%
Population Tubulin-Different-Phenotype (%) [6]: 22% and 57%
Total Cell Count [6]: 159 and 150
